Test results from ChEMBL document CHEMBL2086289, “Anti-HIV activity of semisynthetic derivatives of andrographolide and computational study of HIV-1 gp120 protein binding” (Eur J Med Chem, 2012).
Calls of active or inactive are those of the source. The calls are words filed in the database; no cut-off is given here.

Legend:
[1] = biological target: Protease (Human immunodeficiency virus 1) (UniProt Q9YQ12); experiment: Inhibition of HIV1 protease at 50 uM by ELISA
Method in brief: (§1)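 Single-concentration screens run with commercial kits per the manufacturers' protocols. RT was measured by ELISA kit, with nevirapine 1 mM as positive control. HIV-1 protease was measured by a protease assay kit, with saquinavir 1 mM as positive control.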

[2] = Cytotoxicity against human TZM-bl cells after 48 hrs by MTT assay; type: cell-based
Method in brief: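 TZM-bl cells seeded at 6.0 × 10³/well and incubated 24 h at 37 °C, 5% CO₂. They were then exposed to four compound concentrations (4, 20, 100, 500) or solvent for 48 h. MTT was added for 4 h at 37 °C, followed by overnight solubilization in SDS/DMF/PBS. Absorbance read at 570 nm with a 690 nm reference. Viability was scored relative to untreated cells, and CC50 came from nonlinear curve fitting.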

[3] = tested on: Human immunodeficiency virus 1; experiment: Antiviral activity against HIV1 in human TZM-bl cells assessed as viral infectivity by luciferase assay; type: functional, organism-based; settings: Human immunodeficiency virus 1, TZM-bl
Method in brief: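 TZM-bl cells seeded at 4.0 × 10⁴/well and held overnight. CXCR4-tropic HIV-1 NL4.3 (MOI 0.05) was pre-incubated with compound or solvent for 1 h at 37 °C, then added in duplicate for 4 h and washed off. Cells got fresh medium with compound for 48 h, then lysis and luciferase chemiluminescence. AZT served as positive control. IC50 is the concentration giving 50% inhibition of infection versus infected untreated cells.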

TZM-bl = experiment: (§2) Inhibition of HIV1 gp120 expressed in human HL2/3 cells assessed as compound-treated HL2/3 cell fusion to human TZM-bl cells after 48 hrs by luciferase assay; type: cell-based; settings: Human immunodeficiency virus 1
Method in brief: (§3)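 Either HL2/3 cells (HeLa-derived, expressing HIV-1 HxB2 Env plus Tat, Gag, Rev and Nef; G418-maintained) or TZM-bl cells were pre-treated with compound, then washed. Treated cells were co-cultured with the untreated partner line at 1:1 (1.0 × 10⁵ cells/well) for 48 h at 37 °C, 5% CO₂. Luciferase activity was measured and inhibition scored relative to no-compound co-cultures, with Bicyclam as reference. IC50 is the concentration giving 50% inhibition of luciferase expression.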

[4] = as §2; type: cell-based, Human immunodeficiency virus 1; method in brief: as §3
[5] = Inhibition of HIV1 gp120 expressed in human HL2/3 cells assessed as Hl2/3 cell fusion to compound-treated human TZM-bl cells after 48 hrs by luciferase assay; type: cell-based, Human immunodeficiency virus 1; method in brief: as §3
[6] = biological target: Human immunodeficiency virus type 1 reverse transcriptase (Human immunodeficiency virus 1) (UniProt Q72547); experiment: Inhibition of HIV1 reverse transcriptase at 50 uM by ELISA; method in brief: as §1
[7] = tested on: Human immunodeficiency virus 1; experiment: Antiviral activity against HIV1 assessed as inhibition of syncytia formation; type: functional, organism-based
[8] = Therapeutic index, ratio of CC50 for human TZM-bl cells to IC50 for HIV1; type: cell-based; settings: read-out: Ratio CC50/IC50
Method in brief: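 Ratio of CC50 from the 48 h MTT assay in TZM-bl cells to IC50 from the NL4.3 luciferase infectivity assay in TZM-bl cells.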

[9] = Human immunodeficiency virus 1, TZM-bl, 48 h, read-out: IC50

Sequence of Protease (Human immunodeficiency virus 1) (Q9YQ12 as listed by the source): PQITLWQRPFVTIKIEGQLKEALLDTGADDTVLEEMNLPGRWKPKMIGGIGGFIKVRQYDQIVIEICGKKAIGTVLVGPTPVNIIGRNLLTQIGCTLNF

C=C1CC[C@@H]2[C@](C)(CO)[C@H](O)CC[C@@]2(C)[C@@H]1C/C=C1/C(=O)OC[C@H]1OC(=O)c1ccc(Cl)nc1Cl
inhibition [1]: inactive
CC50 at 48 h [2]: 10400 µM
IC50 ([3]; read-out: IC50): 0.83 µM
IC50 ([3]; read-out: pIC50 (converted)): 0.832 µM
inhibition (TZM-bl): Dose-dependent effect
IC50 [4, 9]: 1.1 µM
IC50 ([5]; tzm-bl): Not Active
inhibition [6]: inactive
inhibition [7]: Active
selectivity ratio [8]: 12500

C=C(C)[C@@H]1CC[C@]2(C(=O)NCCCCCCCC(=O)N[C@@H](CC(C)C)[C@H](O)CC(=O)O)CC[C@]3(C)[C@H](CC[C@@H]4[C@@]5(C)CC[C@H](O)C(C)(C)[C@@H]5CC[C@]43C)[C@@H]12
IC50 ([3]; read-out: IC50): 0.1 µM
IC50 ([3]; read-out: pIC50 (converted)): 0.1 µM

C=C1CC[C@@H]2[C@](C)(CO)[C@H](O)CC[C@@]2(C)[C@@H]1C/C=C1/C(=O)OC[C@H]1O [ANDROGRAPHOLIDE]
inhibition [1]: inactive
CC50 at 48 h [2]: 1700 µM
IC50 ([3]; read-out: IC50): 0.59 µM
IC50 ([3]; read-out: pIC50 (converted)): 0.589 µM
inhibition (TZM-bl): Dose-dependent effect
IC50 [4, 9]: 1.7 µM
IC50 ([5]; tzm-bl): Not Active
inhibition [6]: inactive
inhibition [7]: Active
selectivity ratio [8]: 2880

C=C1CC[C@@H]2[C@]3(C)COC(c4ccc(O)c(OC)c4)O[C@@H]3CC[C@@]2(C)[C@@H]1C/C=C1/C(=O)OC[C@H]1O (some centres not stated)
CC50 at 48 h [2]: 59 µM
IC50 ([3]; read-out: IC50): 6.09 µM
IC50 ([3]; read-out: pIC50 (converted)): 6.03 µM
selectivity ratio [8]: 10

C=C1CC[C@@H]2[C@]3(C)COC(c4ccc(O)cc4)O[C@@H]3CC[C@@]2(C)[C@@H]1C/C=C1/C(=O)OC[C@H]1O (some centres not stated)
CC50 at 48 h [2]: 50 µM
IC50 ([3]; read-out: IC50): 2.1 µM
IC50 ([3]; read-out: pIC50 (converted)): 2.09 µM
selectivity ratio [8]: 24

C=C1CC[C@@H]2[C@]3(C)COC(c4cccc([N+](=O)[O-])c4)O[C@@H]3CC[C@@]2(C)[C@@H]1C/C=C1/C(=O)OC[C@H]1O (some centres not stated)
inhibition [1]: inactive
CC50 at 48 h [2]: 745 µM
IC50 ([3]; read-out: IC50): 0.51 µM
IC50 ([3]; read-out: pIC50 (converted)): 0.513 µM
inhibition (TZM-bl): Dose-dependent effect
IC50 [4, 9]: 1.6 µM
IC50 ([5]; tzm-bl): Not Active
inhibition [6]: inactive
inhibition [7]: Active
selectivity ratio [8]: 1460

C=C1CC[C@@H]2[C@](C)(CO)[C@H](O)CC[C@@]2(C)[C@@H]1C/C=C1/C(=O)OC[C@H]1OC(=O)c1ccccc1O
CC50 at 48 h [2]: 1080 µM
IC50 ([3]; read-out: IC50): 84.2 µM
IC50 ([3]; read-out: pIC50 (converted)): 85.1 µM
selectivity ratio [8]: 12

C=C1CC[C@@H]2[C@]3(C)COC(c4ccc(O)cc4O)O[C@@H]3CC[C@@]2(C)[C@@H]1C/C=C1/C(=O)OC[C@H]1O (some centres not stated)
CC50 at 48 h [2]: 179 µM
IC50 ([3]; read-out: IC50): 1.09 µM
IC50 ([3]; read-out: pIC50 (converted)): 1.1 µM
selectivity ratio [8]: 164

C=C1CC[C@@H]2[C@](C)(COC(=O)NS(=O)(=O)c3ccc(C)cc3)[C@H](O)CC[C@@]2(C)[C@@H]1C/C=C1/C(=O)OC[C@H]1O
CC50 at 48 h [2]: 2040 µM
IC50 ([3]; read-out: IC50): 2.08 µM
IC50 ([3]; read-out: pIC50 (converted)): 2.09 µM
selectivity ratio [8]: 978

C=C1CC[C@@H]2[C@]3(C)COC(c4ccc(Cl)cc4)O[C@@H]3CC[C@@]2(C)[C@@H]1C/C=C1/C(=O)OC[C@H]1O (some centres not stated)
CC50 at 48 h [2]: 440 µM
IC50 ([3]; read-out: IC50): 9.94 µM
IC50 ([3]; read-out: pIC50 (converted)): 10 µM
selectivity ratio [8]: 44

Br.c1cc(CN2CCCNCCNCCCNCC2)ccc1CN1CCCNCCNCCCNCC1
IC50 ([4]; tzm-bl): Not Active
IC50 [5, 9]: 1.6 µM

C=C1CC[C@@H]2[C@]3(C)COC(c4ccc5c(c4)OCO5)O[C@@H]3CC[C@@]2(C)[C@@H]1C/C=C1/C(=O)OC[C@H]1O (some centres not stated)
CC50 at 48 h [2]: 1650 µM
IC50 ([3]; read-out: IC50): 2.75 µM
IC50 ([3]; read-out: pIC50 (converted)): 2.75 µM
selectivity ratio [8]: 599
